Sampled rows, rich in hits. Any-hit rate of the full collection: about 2.2%.
V-ATPase pH – regulators of yeast V-ATPase proton transport; 350,000 tested, 0.37% active; response, % at 10 µM; AID 504577; S. cerevisiae, pHLuorin cytosolic pH fluorescence; in the data active means response mostly above about 7.3%, no sharp cut-off; inactive means mostly below about 5.4%; further: actives read high
Granule exo inh – lytic granule exocytosis inhibition; 360,000 tested, 0.66% active; inhibition, % at 10 µM; TALL-104 LAMP-1 surface exposure, flow cytometry; cells stimulated with thapsigargin and PMA;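 active means inhibition above about 55%, limit read from the data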
ASAP1 GAP inh – ASAP1 ArfGAP inhibition; Q9ULH1; ASAP1-stimulated ARF1 GTP hydrolysis, GDP FP detection; inhibition, % at 16.5 µM; 360,000 tested, 0.19% active; in the data active means inhibition above about 25%;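 further: 0% = vehicle with enzyme and substrate and 100% = no enzyme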
ARFGAP1 inh – inhibitors of rat ARFGAP1; Arfgap1-stimulated ARF1 GTP hydrolysis, GDP FP detection; Q62848; AID 651572; 360,000 tested, 0.26% active; inhibition, % at 16.5 µM;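 active means inhibition above a per-plate limit, mean inhibition of low control wells plus 3 SD, cut at about 25% in these data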;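 further: 0% = DMSO wells with enzyme and 100% = wells lacking Arfgap1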
Target sequence (Q62848 1-136 limits assumed): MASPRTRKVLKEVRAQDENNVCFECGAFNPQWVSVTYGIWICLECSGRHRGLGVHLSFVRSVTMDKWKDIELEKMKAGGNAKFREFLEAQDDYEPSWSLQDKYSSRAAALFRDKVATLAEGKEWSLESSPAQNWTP
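Material: rat Arfgap1 catalytic domain, aa 1-136; also added: human ARF1(Δ1-17)-GTP substrate; compound dosing: one concentration, 16.5 µM, DMSO 1.26%; incubation: GTP hydrolysis reaction 2 h at 25 °C; measured by: Tracer-displacement fluorescence polarization with EDTA stop, 620/688 nm; evaluation: % inhibition from polarization; repeats: one replicate per compound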
CendR NRP1 mod – alters CendR peptide binding to human NRP-1; O14786; FAM-RPARPAR peptide binding to NRP-1, fluorescence polarization; inhibition, % at 25 µM; 360,000 tested, 0.85% active;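 active means inhibition or corrected inhibition above about 18%, plus a signal ratio from 0.5 to 1.5, limit read from the data, passing the limit was not always enough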
The depositor's hits bear a star; ! = a repeat was not active.

What do the screens show for `c1ccc(-c2ccc3sccc3n2)cc1`?
V-ATPase pH: -9; Granule exo inh: 8; ASAP1 GAP inh: 15; ARFGAP1 inh: 5; CendR NRP1 mod: 27*

What do the screens show for `Cc1[nH]c2ccccc2c1CC(=O)Nc1ccc(Nc2ccncc2)cc1`?
ASAP1 GAP inh: 9; ARFGAP1 inh: -5

Results for CCOc1ccc(CN(C)C(=O)[C@H](Cc2ccccc2)NC(=O)OCc2ccccc2)cc1OC ?
V-ATPase pH: -4; Granule exo inh: 56*; ASAP1 GAP inh: 1; ARFGAP1 inh: -6; CendR NRP1 mod: 17

Results for CC(C)[C@H](NC(=O)c1ccc(Br)cc1)C(=O)NC1CCCCC1 ?
V-ATPase pH: 0; Granule exo inh: 19; ASAP1 GAP inh: -14; ARFGAP1 inh: -24; CendR NRP1 mod: -20

What do the screens show for `CCOC(=O)C1=CCN(S(=O)(=O)c2ccccc2Br)C1c1ccc(C)cc1` (configuration not stated)?
Granule exo inh: 2; ASAP1 GAP inh: -2; ARFGAP1 inh: -6; CendR NRP1 mod: 19

Results for CC(C)S(=O)(=O)N[C@@H]1c2cc3c(cc2[C@H](c2ccccc2)[C@H]1C)OCO3 ?
ASAP1 GAP inh: 9; ARFGAP1 inh: 10

What do the screens show for `CCNC(C(=O)c1c[nH]c2c(CC)cccc12)c1ccccc1` (configuration not stated)?
V-ATPase pH: -2; Granule exo inh: 7; ASAP1 GAP inh: -3; ARFGAP1 inh: 9; CendR NRP1 mod: 1

How did COc1ccc(-c2cc(C(F)(F)F)c3c(N)c(C(=O)NCCSC)sc3n2)cc1 do in these assays?
V-ATPase pH: -5; Granule exo inh: -7; ASAP1 GAP inh: 11; ARFGAP1 inh: -10; CendR NRP1 mod: -38

How did Nc1nnc(SCc2ccc(Cl)cc2)s1 do in these assays?
V-ATPase pH: 0; Granule exo inh: -3; ASAP1 GAP inh: -3; ARFGAP1 inh: -10; CendR NRP1 mod: 26*

How did O=C(NC(Cc1c[nH]c2ccccc12)c1nnc2n1CCCCC2)c1ccccc1 (configuration not stated) do in these assays?
V-ATPase pH: 3; Granule exo inh: -2; ASAP1 GAP inh: 10; ARFGAP1 inh: -7; CendR NRP1 mod: -5

How did COc1ccc(Nc2cc(C)nc3ccc(OC)cc23)cc1 do in these assays?
V-ATPase pH: 0; Granule exo inh: -7; ASAP1 GAP inh: -6; ARFGAP1 inh: -3; CendR NRP1 mod: 29*

What do the screens show for `Cc1ccccc1N1C(=O)c2ccccc2NC1c1ccncc1` (configuration not stated)?
V-ATPase pH: -3; Granule exo inh: -3; ASAP1 GAP inh: -6; ARFGAP1 inh: -4; CendR NRP1 mod: 28*

How did COc1ccc(S(=O)(=O)NC(C)C(=O)Nc2ccc3c(c2)OCO3)cc1OC (configuration not stated) do in these assays?
V-ATPase pH: 1; Granule exo inh: -9; ASAP1 GAP inh: -4; ARFGAP1 inh: 2; CendR NRP1 mod: 17*

Results for CC(Sc1ncccn1)C(=O)NC1(C#N)CCCCC1 (configuration not stated) ?
V-ATPase pH: -1; Granule exo inh: 0; ASAP1 GAP inh: -12; ARFGAP1 inh: -5; CendR NRP1 mod: 26*

Results for O=C1C=C(N2CCOCC2)c2cccc3cccc1c23 ?
V-ATPase pH: -3; Granule exo inh: -7; ASAP1 GAP inh: -1; ARFGAP1 inh: 5; CendR NRP1 mod: 28*

What do the screens show for `CCOC(=O)C1=CCN(S(=O)(=O)c2ccc(C)cc2)C1c1ccc(C)cc1` (configuration not stated)?
Granule exo inh: -3; ASAP1 GAP inh: 11; ARFGAP1 inh: 2; CendR NRP1 mod: -4

What do the screens show for `C[n+]1ccccc1/C=C1\Sc2ccccc2N1CCO`?
V-ATPase pH: 0; Granule exo inh: 1; ASAP1 GAP inh: 10; ARFGAP1 inh: 0; CendR NRP1 mod: 1

How did NCCc1cnc[nH]1 do in these assays?
V-ATPase pH: 2; Granule exo inh: -1; ASAP1 GAP inh: -7; ARFGAP1 inh: -2; CendR NRP1 mod: 19*!

How did COc1ccc(-c2csc(Nc3cccnc3)n2)cc1 do in these assays?
V-ATPase pH: -2; Granule exo inh: -2; ASAP1 GAP inh: 3; ARFGAP1 inh: 0; CendR NRP1 mod: 25*
